Reference: ChEMBL document CHEMBL1138570, “2-Acylhydrazino-5-arylpyrrole derivatives: synthesis and antifungal activity evaluation” (Eur J Med Chem, 2009)
In brackets after ≈: the same amount, converted by molar mass.

Assays:
Assay type in all cases: functional
[1] = tested on: Candida albicans; test: Antimicrobial activity against Candida albicans ATCC 10231 by broth microdilution method
Procedure, shortened: (§1)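 MIC by NCCLS broth microdilution. Medium was RPMI 1640 with L-glutamine, buffered with 0.165 M MOPS at pH 7.0. Twofold drug dilutions ran 0.008–200 mg/L. Inoculum was set spectrophotometrically to 10⁶ CFU/mL, then diluted in medium to 2 ×10⁴ cells/mL. Plates were incubated overnight at 35 °C in humid air, agitated, and read visually and at 450 nm.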

[2] = tested on: Nakaseomyces glabratus; test: Antimicrobial activity against Candida glabrata by broth microdilution method; procedure, shortened: as §1
[3] = tested on: Candida parapsilosis; test: Antimicrobial activity against Candida parapsilosis by broth microdilution method; settings: Lodderomyces parapsilosis; procedure, shortened: as §1
[4] = tested on: Pichia kudriavzevii; test: Antimicrobial activity against Candida krusei by broth microdilution method; procedure, shortened: as §1
[5] = tested on: Candida albicans; test: Antimicrobial activity against Candida albicans ATCC 10231 after 72 hrs by broth microdilution method; settings: ATCC 10231, 72 h
Procedure, shortened: (§2)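 MFC: after MIC reading, a sample from each well was plated on Sabouraud dextrose agar and incubated 72 h at 35 °C. MFC was taken as the minimum concentration killing >99% of the original inoculum. The MIC step was NCCLS broth microdilution in MOPS-buffered RPMI 1640 (pH 7.0), with 2 ×10⁴ cells/mL, overnight at 35 °C.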

[6] = tested on: Nakaseomyces glabratus; test: Antimicrobial activity against Candida glabrata after 72 hrs by broth microdilution method; procedure, shortened: as §2
[7] = tested on: Candida parapsilosis; test: Antimicrobial activity against Candida parapsilosis after 72 hrs by broth microdilution method; settings: Lodderomyces parapsilosis; procedure, shortened: as §2
[8] = tested on: Pichia kudriavzevii; test: Antimicrobial activity against Candida krusei after 72 hrs by broth microdilution method; procedure, shortened: as §2

| Structure (SMILES) | MIC [1] [µg/mL] | MIC [2] [µg/mL] | MIC [3] [µg/mL] | MIC [4] [µg/mL] | MFC [5] [µg/mL] | MFC [6] [µg/mL] | MFC [7] [µg/mL] | MFC [8] [µg/mL] |
| --- | --- | --- | --- | --- | --- | --- | --- | --- |
| CCCC(=O)NNc1[nH]c(-c2ccccc2)cc1C(=O)OCC | 12.5 (≈ 39.6 µM) | > 100 | 100 (≈ 317 µM) | > 100 | 12.5 (≈ 39.6 µM) | > 100 | > 100 | > 100 |
| CCOC(=O)NNc1[nH]c(-c2ccc(Cl)cc2)cc1C(=O)OCC | 25 (≈ 71.1 µM) | > 100 | 12.5 (≈ 35.5 µM) | 50 (≈ 142 µM) | > 100 | > 100 | 12.5 (≈ 35.5 µM) | > 100 |
| COCCC(=O)NNc1[nH]c(-c2ccccc2)cc1C#N | 6.25 (≈ 22 µM) | 3.25 (≈ 11.4 µM) | 6.25 (≈ 22 µM) | 6.25 (≈ 22 µM) | 6.25 (≈ 22 µM) | 12.5 (≈ 44 µM) | 25 (≈ 87.9 µM) | 12.5 (≈ 44 µM) |
| CCOC(=O)c1cc(-c2ccc(C)cc2)[nH]c1NNC(C)=O | > 100 | > 100 | 50 (≈ 166 µM) | 100 (≈ 332 µM) | > 100 | > 100 | 50 (≈ 166 µM) | > 100 |
| COCC(=O)NNc1[nH]c(-c2ccccc2)cc1C#N | 6.25 (≈ 23.1 µM) | 25 (≈ 92.5 µM) | 6.25 (≈ 23.1 µM) | 6.25 (≈ 23.1 µM) | 6.25 (≈ 23.1 µM) | 50 (≈ 185 µM) | 6.25 (≈ 23.1 µM) | 25 (≈ 92.5 µM) |
| CCCC(=O)NNc1[nH]c(-c2ccc(OC)cc2)cc1C(=O)OCC | 12.5 (≈ 36.2 µM) | > 100 | 12.5 (≈ 36.2 µM) | 50 (≈ 145 µM) | 12.5 (≈ 36.2 µM) | > 100 | > 100 | 100 (≈ 290 µM) |
| CCOC(=O)c1cc(-c2ccc(C)cc2)[nH]c1NNC(=O)Cc1ccc(OC)cc1 | > 100 | > 100 | 100 (≈ 245 µM) | 100 (≈ 245 µM) | > 100 | > 100 | > 100 | > 100 |
| COCC(=O)NNc1[nH]c(-c2ccc(OC)cc2)cc1C#N | 6.25 (≈ 20.8 µM) | 25 (≈ 83.2 µM) | 6.25 (≈ 20.8 µM) | 6.25 (≈ 20.8 µM) | 6.25 (≈ 20.8 µM) | 50 (≈ 166 µM) | 12.5 (≈ 41.6 µM) | 12.5 (≈ 41.6 µM) |
| CCOC(=O)c1cc(-c2ccccc2)[nH]c1NNC(=O)Cc1ccc(OC)cc1 | > 100 | > 100 | 50 (≈ 127 µM) | 50 (≈ 127 µM) | > 100 | > 100 | > 100 | > 100 |
| CCOC(=O)c1cc(-c2ccc(C)cc2)[nH]c1NNC(=O)C(C)C | 6.25 (≈ 19 µM) | > 100 | 25 (≈ 75.9 µM) | 25 (≈ 75.9 µM) | 12.5 (≈ 37.9 µM) | > 100 | > 100 | 100 (≈ 304 µM) |

Continued, in another order:

| MIC [1] [µg/mL] | MIC [2] [µg/mL] | MIC [3] [µg/mL] | MIC [4] [µg/mL] | Structure (SMILES) | MFC [5] [µg/mL] | MFC [6] [µg/mL] | MFC [7] [µg/mL] | MFC [8] [µg/mL] |
| --- | --- | --- | --- | --- | --- | --- | --- | --- |
| 3.12 (≈ 9.83 µM) | 6.25 (≈ 19.7 µM) | 3.12 (≈ 9.83 µM) | 6.25 (≈ 19.7 µM) | CCC(=O)NNc1[nH]c(-c2ccc(OC)cc2)cc1C(=O)OC | 3.12 (≈ 9.83 µM) | 12.5 (≈ 39.4 µM) | 12.5 (≈ 39.4 µM) | 6.25 (≈ 19.7 µM) |
| 6.25 (≈ 18.9 µM) | 3.12 (≈ 9.42 µM) | 100 (≈ 302 µM) | 100 (≈ 302 µM) | CCOC(=O)NNc1[nH]c(-c2ccc(C)cc2)cc1C(=O)OCC | 6.25 (≈ 18.9 µM) | 25 (≈ 75.4 µM) | > 100 | > 100 |
| 3.12 (≈ 10.3 µM) | 3.12 (≈ 10.3 µM) | 3.12 (≈ 10.3 µM) | 6.25 (≈ 20.6 µM) | CCOC(=O)NNc1[nH]c(-c2ccccc2)cc1C(=O)OC | 6.25 (≈ 20.6 µM) | 12.5 (≈ 41.2 µM) | 12.5 (≈ 41.2 µM) | 25 (≈ 82.4 µM) |
| 3.12 (≈ 13 µM) | 6.25 (≈ 26 µM) | 3.12 (≈ 13 µM) | 3.12 (≈ 13 µM) | CC(=O)NNc1[nH]c(-c2ccccc2)cc1C#N | 3.12 (≈ 13 µM) | 12.5 (≈ 52 µM) | 12.5 (≈ 52 µM) | 6.25 (≈ 26 µM) |
| 3.12 (≈ 11.5 µM) | 3.12 (≈ 11.5 µM) | 6.25 (≈ 23.1 µM) | 3.12 (≈ 11.5 µM) | CCOC(=O)NNc1[nH]c(-c2ccccc2)cc1C#N | 3.12 (≈ 11.5 µM) | 6.25 (≈ 23.1 µM) | 12.5 (≈ 46.2 µM) | 6.25 (≈ 23.1 µM) |
| 3.12 (≈ 9.42 µM) | 6.25 (≈ 18.9 µM) | 6.25 (≈ 18.9 µM) | 12.5 (≈ 37.7 µM) | CCOC(=O)c1cc(-c2ccccc2)[nH]c1NNC(=O)CCOC | 6.25 (≈ 18.9 µM) | 25 (≈ 75.4 µM) | 25 (≈ 75.4 µM) | 50 (≈ 151 µM) |
| 3.12 (≈ 10.5 µM) | 50 (≈ 168 µM) | 25 (≈ 83.8 µM) | 50 (≈ 168 µM) | COc1ccc(-c2cc(C#N)c(NNC(=O)C(C)C)[nH]2)cc1 | 3.12 (≈ 10.5 µM) | > 100 | > 100 | > 100 |
